Data: ChEMBL document CHEMBL1764970, “New glucocerebrosidase inhibitors by exploration of chemical diversity of N-substituted aminocyclitols using click chemistry and in situ screening” (J Med Chem, 2011)
Calls of active or inactive are those of the source. No cut-off for these calls is given here.

Key:
Alpha-galactosidase = Alpha-galactosidase (Coffea arabica, UniProt Q42656); assay: Inhibition of alpha-galactosidase from coffee beans
[1] = Cytotoxicity against human wild type fibroblasts at up to 300 uM after 24 hrs by MTT assay; format: cell-based; conditions: fibroblast
[2] = biological target: Oligo-1,6-glucosidase IMA1 (Saccharomyces cerevisiae S288c, UniProt P53051); assay: Inhibition of yeast alpha-glucosidase
[3] = biological target: T1, Lysosomal acid glucosylceramidase (Homo sapiens, UniProt P04062); assay: Inhibition of recombinant glucocerebrosidase in McIlvaine buffer at pH 5.2 after 10 mins by fluorometric analysis
T1 sequence (P04062 whole entry): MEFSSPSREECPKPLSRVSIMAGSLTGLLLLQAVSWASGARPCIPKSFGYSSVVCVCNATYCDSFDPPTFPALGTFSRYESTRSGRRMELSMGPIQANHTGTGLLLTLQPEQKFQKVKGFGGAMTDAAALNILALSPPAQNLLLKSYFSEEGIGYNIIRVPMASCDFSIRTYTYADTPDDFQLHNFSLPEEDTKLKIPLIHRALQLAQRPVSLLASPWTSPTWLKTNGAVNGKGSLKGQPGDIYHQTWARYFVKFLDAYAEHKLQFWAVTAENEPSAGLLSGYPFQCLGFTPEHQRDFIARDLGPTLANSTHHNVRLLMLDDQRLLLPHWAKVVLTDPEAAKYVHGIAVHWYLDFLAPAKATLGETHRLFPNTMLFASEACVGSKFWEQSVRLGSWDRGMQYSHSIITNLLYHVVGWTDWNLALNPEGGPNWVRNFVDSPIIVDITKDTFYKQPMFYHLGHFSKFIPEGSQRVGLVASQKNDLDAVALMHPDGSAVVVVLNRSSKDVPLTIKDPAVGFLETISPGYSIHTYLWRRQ
How it was run: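 Imiglucerase in McIlvaine buffer pH 5.2 containing 0.2% (w/v) sodium taurocholate and 0.1% (v/v) Triton X-100. Enzyme pre-incubated 30 min at 37 °C with inhibitor. Then 4 mM 4-methylumbelliferyl β-D-glucopyranoside (substrate solution), 10 min at 37 °C. Stop with 100 mM glycine/NaOH pH 10.6, fluorescence ex 355/em 460 nm. IC50 from % activity vs log[I], at least five concentrations.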

[4] = biological target: T2, Lysosomal acid glucosylceramidase (Homo sapiens) (UniProt P04062); assay: Enzyme stabilization ratio of recombinant glucocerebrosidase activity at 48 degC to at 37 degC at 100 uM after 60 mins
T2 sequence (whole entry): T1 sequence (P04062 whole entry)

[5] = biological target: Probable alpha-glucosidase Os06g0675700 (Oryza sativa Japonica Group, UniProt Q653V7); assay: Inhibition of rice alpha-glucosidase
[6] = biological target: T1, Lysosomal acid glucosylceramidase; assay: Inhibition of recombinant glucocerebrosidase in McIlvaine buffer at pH 7.4 after 10 mins by fluorometric analysis
[7] = biological target: T1, Lysosomal acid glucosylceramidase; assay: Competitive inhibition of recombinant glucocerebrosidase
[8] = biological target: T2, Lysosomal acid glucosylceramidase (Homo sapiens); assay: Inhibition of glucocerebrosidase in human intact fibroblasts at 50 uM after 24 hrs by fluorometric analysis
How it was run: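 Fibroblasts grown in MEM with 15% inactivated FCS, 37 °C, 5% CO2, passages 14–30. Plated in DMEM with aminocyclitol (50 μM final, from DMSO) for 24 h, washed with PBS. GCase assayed with 1 h incubation at 37 °C, stopped with 100 mM glycine-NaOH pH 10.6, fluorescence 355/460 nm. Untreated and treated cells in quadruplicate.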

Beta-galactosidase = biological target: T3, Beta-galactosidase (Bos taurus, UniProt Q58D55); assay: Inhibition of bovine liver beta-galactosidase
T3 sequence (Q58D55 whole entry): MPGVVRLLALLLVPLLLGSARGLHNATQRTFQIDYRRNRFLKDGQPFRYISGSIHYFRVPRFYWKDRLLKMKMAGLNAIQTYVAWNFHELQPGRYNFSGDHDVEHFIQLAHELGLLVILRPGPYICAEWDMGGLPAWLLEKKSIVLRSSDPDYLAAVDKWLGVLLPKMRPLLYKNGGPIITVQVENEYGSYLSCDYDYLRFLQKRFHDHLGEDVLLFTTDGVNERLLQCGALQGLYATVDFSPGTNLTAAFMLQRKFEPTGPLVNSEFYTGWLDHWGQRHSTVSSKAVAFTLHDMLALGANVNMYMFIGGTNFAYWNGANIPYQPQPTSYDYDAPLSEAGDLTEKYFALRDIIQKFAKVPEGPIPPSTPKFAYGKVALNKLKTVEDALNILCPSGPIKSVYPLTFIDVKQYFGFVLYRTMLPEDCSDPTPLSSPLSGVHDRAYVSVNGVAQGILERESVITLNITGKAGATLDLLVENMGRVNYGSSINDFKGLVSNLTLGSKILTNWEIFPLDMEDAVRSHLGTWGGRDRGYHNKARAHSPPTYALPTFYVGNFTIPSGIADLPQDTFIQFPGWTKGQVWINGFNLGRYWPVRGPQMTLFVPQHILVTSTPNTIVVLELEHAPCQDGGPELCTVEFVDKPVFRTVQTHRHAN

[9] = biological target: T4, Ceramide glucosyltransferase (Homo sapiens) (UniProt Q16739); assay: Inhibition of glucosylceramide synthase in human A549 cells at 250 uM after 35 mins by fluorometric analysis; format: cell-based
T4 sequence (whole entry): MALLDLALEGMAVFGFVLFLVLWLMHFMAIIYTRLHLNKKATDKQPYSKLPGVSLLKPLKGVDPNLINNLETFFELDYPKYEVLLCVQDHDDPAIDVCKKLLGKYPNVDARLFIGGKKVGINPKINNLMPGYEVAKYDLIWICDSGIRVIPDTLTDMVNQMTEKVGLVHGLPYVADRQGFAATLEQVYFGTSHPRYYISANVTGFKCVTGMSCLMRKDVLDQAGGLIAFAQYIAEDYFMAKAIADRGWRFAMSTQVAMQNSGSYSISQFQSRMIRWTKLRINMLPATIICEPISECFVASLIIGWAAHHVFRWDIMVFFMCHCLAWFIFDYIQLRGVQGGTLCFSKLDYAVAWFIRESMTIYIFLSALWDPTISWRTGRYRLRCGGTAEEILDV

[10] = biological target: T2, Lysosomal acid glucosylceramidase (Homo sapiens); assay: Thermal stabilization of recombinant glucocerebrosidase assessed as enzyme activity at 150 uM at 48 degC after 60 mins
How it was run: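 GCase (2 mg/mL) heated at 48 °C, pH 7.4, with water (control) or compound at 10–150 μM final, for 20, 40 or 60 min. Then acetate-phosphate pH 5.0 and 4 mM 4-methylumbelliferyl β-D-glucoside in McIlvaine pH 5.2 added, 10 min at 37 °C. Stopped with glycine pH 10.6, 4-methylumbelliferone measured. Activity relative to identical assay at 37 °C. SR = relative activity with vs without inhibitor.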

Chain of Oligo-1,6-glucosidase IMA1 (P53051 whole entry): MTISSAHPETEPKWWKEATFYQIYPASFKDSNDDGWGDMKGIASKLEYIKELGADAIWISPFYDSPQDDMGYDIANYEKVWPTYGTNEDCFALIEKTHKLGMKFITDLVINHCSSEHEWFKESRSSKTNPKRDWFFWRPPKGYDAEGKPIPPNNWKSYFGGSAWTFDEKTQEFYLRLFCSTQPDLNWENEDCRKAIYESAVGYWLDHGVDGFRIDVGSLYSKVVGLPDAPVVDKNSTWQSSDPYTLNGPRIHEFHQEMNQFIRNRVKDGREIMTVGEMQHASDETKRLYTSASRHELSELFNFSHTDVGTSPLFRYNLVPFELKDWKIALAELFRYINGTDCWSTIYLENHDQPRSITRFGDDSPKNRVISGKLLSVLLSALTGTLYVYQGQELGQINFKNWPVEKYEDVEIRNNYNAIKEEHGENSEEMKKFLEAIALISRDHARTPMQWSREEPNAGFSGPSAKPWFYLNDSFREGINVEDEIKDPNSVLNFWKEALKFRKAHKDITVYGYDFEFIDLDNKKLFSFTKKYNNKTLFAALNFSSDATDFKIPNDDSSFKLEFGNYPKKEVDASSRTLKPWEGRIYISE
Chain of Probable alpha-glucosidase Os06g0675700 (Q653V7 whole entry): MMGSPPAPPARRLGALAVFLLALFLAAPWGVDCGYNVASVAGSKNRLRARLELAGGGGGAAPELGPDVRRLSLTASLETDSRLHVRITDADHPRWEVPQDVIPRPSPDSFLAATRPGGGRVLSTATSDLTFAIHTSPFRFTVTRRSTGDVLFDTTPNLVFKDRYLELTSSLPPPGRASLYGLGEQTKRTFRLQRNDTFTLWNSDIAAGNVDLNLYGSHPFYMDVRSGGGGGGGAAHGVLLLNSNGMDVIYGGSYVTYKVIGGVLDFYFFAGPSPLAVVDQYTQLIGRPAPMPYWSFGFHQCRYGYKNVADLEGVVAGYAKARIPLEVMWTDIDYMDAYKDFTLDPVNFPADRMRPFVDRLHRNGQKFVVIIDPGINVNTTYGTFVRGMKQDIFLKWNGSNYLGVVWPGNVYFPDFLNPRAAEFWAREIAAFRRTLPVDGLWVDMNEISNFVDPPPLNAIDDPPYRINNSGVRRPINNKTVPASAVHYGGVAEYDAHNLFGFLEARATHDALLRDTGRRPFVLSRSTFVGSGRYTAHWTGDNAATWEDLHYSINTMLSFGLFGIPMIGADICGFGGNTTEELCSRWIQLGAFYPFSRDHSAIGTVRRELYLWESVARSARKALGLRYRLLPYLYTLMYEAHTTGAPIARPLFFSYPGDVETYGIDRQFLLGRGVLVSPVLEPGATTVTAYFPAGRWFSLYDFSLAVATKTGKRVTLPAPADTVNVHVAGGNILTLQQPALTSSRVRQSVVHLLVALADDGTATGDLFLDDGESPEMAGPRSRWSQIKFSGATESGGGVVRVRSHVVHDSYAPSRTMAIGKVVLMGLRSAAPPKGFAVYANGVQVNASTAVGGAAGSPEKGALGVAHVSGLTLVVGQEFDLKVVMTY
Chain of Alpha-galactosidase (Q42656 whole entry): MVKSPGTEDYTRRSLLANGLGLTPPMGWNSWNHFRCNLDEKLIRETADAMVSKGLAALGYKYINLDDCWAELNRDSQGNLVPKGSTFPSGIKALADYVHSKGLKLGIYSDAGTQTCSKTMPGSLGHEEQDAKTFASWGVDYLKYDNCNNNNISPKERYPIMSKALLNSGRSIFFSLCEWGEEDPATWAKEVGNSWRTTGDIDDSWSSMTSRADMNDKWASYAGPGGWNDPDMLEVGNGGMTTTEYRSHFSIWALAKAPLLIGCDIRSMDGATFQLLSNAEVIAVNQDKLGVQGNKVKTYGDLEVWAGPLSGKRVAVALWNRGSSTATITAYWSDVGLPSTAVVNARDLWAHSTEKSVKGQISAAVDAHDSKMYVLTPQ

IC50 (Alpha-galactosidase)	IC50 [2]	IC50 [3]	IC50 [5]	IC50 (Beta-galactosidase)	Structure (SMILES)	Activity [1]	also measured
> 100 µM	> 100 µM	0.06 µM	> 100 µM	> 100 µM	CCCCCCCCCCCn1cc(CN[C@H]2[C@H](O)[C@@H](O)[C@H](O)[C@@H](O)[C@@H]2O)nn1	Non-toxic	Ratio [4]: 30.5; IC50 [6]: 0.1 µM; Ki [7]: 0.05 µM; inhibition [8]: 97%; inhibition [9]: 29%
–	–	5.8 µM	–	–	OCCCCCCCn1cc(CN[C@H]2[C@H](O)[C@@H](O)[C@H](O)[C@@H](O)[C@@H]2O)nn1	–	–
–	–	10 µM	–	–	O[C@@H]1[C@@H](O)[C@H](O)[C@@H](NCc2cn(CCCCCOCc3ccccc3)nn2)[C@H](O)[C@H]1O	–	–
–	–	453 µM	–	–	COCCCOCCCOCCCn1cc(CN[C@H]2[C@H](O)[C@@H](O)[C@H](O)[C@@H](O)[C@@H]2O)nn1	–	–
> 100 µM	> 100 µM	0.05 µM	> 100 µM	> 100 µM	O[C@@H]1[C@@H](O)[C@H](O)[C@@H](NCc2cn(Cc3cc(OCc4ccccc4)cc(OCc4ccccc4)c3)nn2)[C@H](O)[C@H]1O	Non-toxic	Ratio [4]: 31.2; IC50 [6]: 0.06 µM; Ki [7]: 0.05 µM; inhibition [8]: 93%; inhibition [9]: 9%
–	–	10.3 µM	–	–	O[C@@H]1[C@@H](O)[C@H](O)[C@@H](NCc2cn(Cc3cccc(I)c3)nn2)[C@H](O)[C@H]1O	–	–
–	–	181 µM	–	–	CCCCOCCCOCCCn1cc(CN[C@H]2[C@H](O)[C@@H](O)[C@H](O)[C@@H](O)[C@@H]2O)nn1	–	–
> 100 µM	> 100 µM	2.25 µM	> 100 µM	> 100 µM	CCCCCCCCn1cc(CN[C@H]2[C@H](O)[C@@H](O)[C@H](O)[C@@H](O)[C@@H]2O)nn1	Non-toxic	–
–	–	134 µM	–	–	CC(C)(CO)Cn1cc(CN[C@H]2[C@H](O)[C@@H](O)[C@H](O)[C@@H](O)[C@@H]2O)nn1	–	–
> 100 µM	> 100 µM	2.2 µM	> 100 µM	> 100 µM	O[C@@H]1[C@@H](O)[C@H](O)[C@@H](NCc2cn(CC34CC5CC(CC(C5)C3)C4)nn2)[C@H](O)[C@H]1O	Non-toxic	Activity [10]: inactive; Ratio [4]: 0.7; IC50 [6]: 1.9 µM; Ki [7]: 1.05 µM; inhibition [8]: 63%; inhibition [9]: 32%
–	–	4.32 µM	–	–	O[C@@H]1[C@@H](O)[C@H](O)[C@@H](NCc2cn(CCCC3CCCCC3)nn2)[C@H](O)[C@H]1O	–	–
–	–	114 µM	–	–	Cn1nnc2ccc(Cn3cc(CN[C@H]4[C@H](O)[C@@H](O)[C@H](O)[C@@H](O)[C@@H]4O)nn3)cc21	–	–
–	–	466 µM	–	–	COCCCOCCCn1cc(CN[C@H]2[C@H](O)[C@@H](O)[C@H](O)[C@@H](O)[C@@H]2O)nn1	–	–
> 100 µM	> 100 µM	0.15 µM	> 100 µM	> 100 µM	CCCCCCCCCCn1cc(CN[C@H]2[C@H](O)[C@@H](O)[C@H](O)[C@@H](O)[C@@H]2O)nn1	Non-toxic	–
–	–	12.2 µM	–	–	O[C@@H]1[C@@H](O)[C@H](O)[C@@H](NCc2cn(CCCc3nc4ccc(C(F)(F)F)cc4[nH]3)nn2)[C@H](O)[C@H]1O	–	–
–	–	30.9 µM	–	–	O[C@@H]1[C@@H](O)[C@H](O)[C@@H](NCc2cn(Cc3ccc(CN4CCCCC4)cc3)nn2)[C@H](O)[C@H]1O	–	–
–	–	325 µM	–	–	CC(C)(C)OCCCOCCCn1cc(CN[C@H]2[C@H](O)[C@@H](O)[C@H](O)[C@@H](O)[C@@H]2O)nn1	–	–
> 100 µM	> 100 µM	1.5 µM	> 100 µM	> 100 µM	O[C@@H]1[C@@H](O)[C@H](O)[C@@H](NCc2cn(CCCCC3CCCCC3)nn2)[C@H](O)[C@H]1O	Non-toxic	Ratio [4]: 7.5; IC50 [6]: 0.3 µM; Ki [7]: 0.29 µM; inhibition [8]: 30%; inhibition [9]: 8%
–	–	66.5 µM	–	–	CN1CCN(Cc2cccc(Cn3cc(CN[C@H]4[C@H](O)[C@@H](O)[C@H](O)[C@@H](O)[C@@H]4O)nn3)c2)CC1	–	–
–	–	237 µM	–	–	CCCCc1ncc(Cn2cc(CN[C@H]3[C@H](O)[C@@H](O)[C@H](O)[C@@H](O)[C@@H]3O)nn2)[nH]1	–	–
–	–	17.3 µM	–	–	O[C@@H]1[C@@H](O)[C@H](O)[C@@H](NCc2cn(Cc3cc4nsnc4cc3Cl)nn2)[C@H](O)[C@H]1O	–	–
> 100 µM	> 100 µM	2.19 µM	> 100 µM	43 µM	OCCCCCCCCCCn1cc(CN[C@H]2[C@H](O)[C@@H](O)[C@H](O)[C@@H](O)[C@@H]2O)nn1	Non-toxic	Ratio [4]: 6.9; IC50 [6]: 1.3 µM; Ki [7]: 0.89 µM; inhibition [8]: 28%; inhibition [9]: 28%
> 100 µM	> 100 µM	–	> 100 µM	> 100 µM	CCCCCCCCCN1C[C@H](O)[C@@H](O)[C@H](O)[C@H]1CO	Non-toxic	–
–	–	35.9 µM	–	–	O[C@@H]1[C@@H](O)[C@H](O)[C@@H](NCc2cn(C3CSCCCSC3)nn2)[C@H](O)[C@H]1O	–	–
> 100 µM	> 100 µM	1.5 µM	> 100 µM	> 100 µM	O[C@@H]1[C@@H](O)[C@H](O)[C@@H](NCc2cn(CCC(c3ccccc3)c3ccccc3)nn2)[C@H](O)[C@H]1O	Non-toxic	Activity [10]: inactive; Ratio [4]: 0.5; IC50 [6]: 1.8 µM; Ki [7]: 0.77 µM; inhibition [8]: 73%; inhibition [9]: 18%
–	–	44.5 µM	–	–	CSCCCn1cc(CN[C@H]2[C@H](O)[C@@H](O)[C@H](O)[C@@H](O)[C@@H]2O)nn1	–	–

Structure (SMILES)	IC50 (Alpha-galactosidase)	IC50 [2]	IC50 [3]	IC50 [5]	IC50 (Beta-galactosidase)	Activity [1]	also measured
CCCCCCCCCCN[C@H]1[C@H](O)[C@@H](O)[C@H](O)[C@@H](O)[C@@H]1O	> 100 µM	> 100 µM	–	> 100 µM	> 100 µM	Non-toxic	Ratio [4]: 4.9
